These results are taken from ChEMBL document CHEMBL1123790, “Stereospecificity of the chloride ion channel: the action of chiral clofibric acid analogues” (J Med Chem, 1987).

Structures are written as SMILES. Where only a bound is given, the exact number is not on record here.

As a reminder, the IC50 is the concentration that inhibits the measured activity by half.

For experiment [1], the species on record is Rattus norvegicus. The experiment is described as follows: Number of fibres over number of preparation sampled was determined at a concentration of 230 uM. It is filed as functional.
For experiment [2], the species on record is Rattus norvegicus. The experiment is described as follows: Latency in rat extensor digitorum longus(EDL) muscle fibers was determined at a concentration of 230 uM. The class given is functional. A digest of the protocol: (§1)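 Male Wistar rat (180–220 g) EDL muscles in Ringer's bath at 30 ± 1 °C, pH 7.3–7.4. Two intracellular microelectrodes (current electrode within 100 μm of voltage electrode). Square-wave constant-current pulses applied after holding at -80 mV. Latency = maximum delay to action potential onset; threshold = minimal long-pulse current for one spike; spikes = maximum with strong depolarization. Mean ± SEM; Student's t test.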

For experiment [3], the species on record is Rattus norvegicus. Nature of the experiment: Resting membrane potential determined in rat extensor digitorum longus(EDL) muscle fibers at a concentration of 230 uM. The class given is functional. A digest of the protocol:
as §1

The species named for experiment [4] is Rattus norvegicus. Nature of the experiment: Maximum number of spikes elicited by strong depolarizing pulses in rat extensor digitorum longus(EDL) muscle fibers was determined at a concentration of 230 uM. The class given is functional. A digest of the protocol:
as §1

The species entered for experiment [5] is Rattus norvegicus. The experiment is described as follows: Minimal current intensity for a long pulse for a single action potential in rat extensor digitorum longus(EDL) muscle fibers was determined at a concentration of 230 uM. The class given is functional. The essentials:
as §1

The species entered for experiment [6] is Rattus norvegicus. Nature of the experiment: Concentration required to block 50% chloride conductance in rat extensor digitorum longus(EDL) muscle fibers. The class given is functional, organism-based. A digest of the protocol: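 Male Wistar rats (180–220 g); EDL muscles in bath at 30 ± 1 °C, perfused with Ringer's (normal or Cl⁻-free methyl sulfate) containing compound, pH 7.3–7.4, from 10^-3 g/mL stocks in 1% NaHCO3. Intracellular microelectrode cable analysis; GCl = mean Gm − mean GK. Three or more concentrations (5–230 μM); curves fit to single-site binding by nonlinear least squares, IC50 ± SD.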

The species entered for experiment [7] is Rattus norvegicus. The experiment is described as follows: Number of fibres over number of preparation sampled was determined at a concentration of 92 uM. It is filed as functional.
Experiment [8] is filed under the species Rattus norvegicus. Nature of the experiment: Latency in rat extensor digitorum longus(EDL) muscle fibers was determined at a concentration of 92 uM. It is filed as functional. A digest of the protocol: (§2)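 EDL fibres from male Wistar rats (180–220 g), in Ringer's at 30 ± 1 °C, pH 7.3–7.4, drug diluted from bicarbonate stock. Two intracellular microelectrodes within 100 μm; fibre held at -80 mV by holding current, then square-wave constant-current depolarizing pulses. Read-outs: resting potential, latency to action potential, threshold current (long pulse), maximal spike number; mean ± SEM, fibres/preparations counted; Student's t test.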

The species entered for experiment [9] is Rattus norvegicus. Nature of the experiment: Resting membrane potential in rat extensor digitorum longus(EDL) muscle fibers was determined at a concentration of 92 uM. It is filed as functional. The essentials: as §2
For experiment [10], the species on record is Rattus norvegicus. The experiment is described as follows: Maximum number of spikes elicited by strong depolarizing pulses in rat extensor digitorum longus muscle fibers was determined at a concentration of 92 uM. It is filed as functional. A digest of the protocol: as §2
For experiment [11], the species on record is Rattus norvegicus. The experiment is described as follows: Minimal current intensity for a long pulse for a single action potential in rat extensor digitorum longus(EDL) muscle fibers was determined at a concentration of 92 uM. It is filed as functional. The essentials:
as §1

For experiment [12], the species on record is Rattus norvegicus. The experiment is described as follows: Resting membrane potential in rat extensor digitorum longus(EDL) muscle fibers was determined at a concentration of 230 uM. It is filed as functional. The essentials: as §2
Experiment [13] is filed under the species Rattus norvegicus. The experiment is described as follows: Latency was determined in rat extensor digitorum longus(EDL) muscle fibers at a concentration of 92 uM. It is filed as functional. A digest of the protocol:
as §1

The species named for experiment [14] is Rattus norvegicus. The experiment is described as follows: Resting membrane potential determined in rat extensor digitorum longus(EDL) muscle fibers at a concentration of 92 uM. The class given is functional. The essentials:
as §1

For experiment [15], the species on record is Rattus norvegicus. The experiment is described as follows: Maximum number of spikes elicited by strong depolarizing pulses in rat extensor digitorum longus(EDL) muscle fibers was determined at a concentration of 92 uM. The class given is functional. A digest of the protocol: as §1
The species named for experiment [16] is Rattus norvegicus. Nature of the experiment: Number of fibres over number of preparation sampled was determined at a concentration of. It is filed as functional.
For experiment [17], the species on record is Rattus norvegicus. Nature of the experiment: Latency in rat extensor digitorum longus(EDL) muscle fibers was determined at a concentration of 20 uM. It is filed as functional. A digest of the protocol: as §1
For experiment [18], the species on record is Rattus norvegicus. The experiment is described as follows: Resting membrane potential determined in rat extensor digitorum longus(EDL) muscle fibers at a concentration of 20 uM. It is filed as functional. The essentials: as §1
The species entered for experiment [19] is Rattus norvegicus. The experiment is described as follows: Maximum number of spikes elicited by strong depolarizing pulses in rat extensor digitorum longus muscle fibers was determined at a concentration of 20 uM. The class given is functional. A digest of the protocol: as §1
For experiment [20], the species on record is Rattus norvegicus. The experiment is described as follows: Minimal current intensity for a long pulse for a single action potential in rat extensor digitorum longus muscle fibers was determined at a concentration of 20 uM. It is filed as functional. A digest of the protocol:
as §1

Experiment [21] is filed under the species Rattus norvegicus. The experiment is described as follows: Number of fibres over number of preparation sampled was determined at a concentration of 20 uM. It is filed as functional. The essentials:
as §2

For experiment [22], the species on record is Rattus norvegicus. The experiment is described as follows: Maximum number of spikes elicited by strong depolarizing pulses in rat extensor digitorum longus(EDL) muscle fibers was determined at a concentration of 20 uM. It is filed as functional. The essentials:
as §2

For experiment [23], the species on record is Rattus norvegicus. The experiment is described as follows: Minimal current intensity for a long pulse for a single action potential in rat extensor digitorum longus(EDL) muscle fibers was determined at a concentration of 20 uM. It is filed as functional. A digest of the protocol: as §2
Experiment [24] concerns Rattus norvegicus. The experiment is described as follows: Concentration to block chloride membrane conductance (G Cl) in rat extensor digitorum longus (EDL) muscle fibers (in vivo and in vitro). It is filed as functional, organism-based. A digest of the protocol:
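Male Wistar rats 180–220 g; EDL muscles in bath at 30 ± 1 °C, perfused with Ringer's (normal or Cl⁻-free methyl sulfate), pH 7.3–7.4; compounds from 10^-3 g/mL stock in 1% NaHCO3, tested 5–230 μM. Intracellular microelectrode cable analysis; GCl = mean Gm minus mean GK; ≥3 concentrations; single-site binding fit by nonlinear least squares gives IC50 ± SD.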

For the compound `C[C@@H](Oc1ccc(Cl)cc1)C(=O)O`, in the experiment listed under Rattus norvegicus [1], the Fibers/preparations was found to be 8. This compound showed a Latency in the experiment filed under Rattus norvegicus [2] of 6.2 ms. Further, in the experiment filed under Rattus norvegicus [3], the Resting potential is 73 -mV. The same compound showed a No. of spikes in the experiment filed under Rattus norvegicus [4] of 6.5. The Threshold current in the experiment listed under Rattus norvegicus [5] is listed as 90 nA.

`CCC(Oc1ccc(Cl)cc1)C(=O)O` (racemic) came in with a half-inhibitory concentration (IC50) in the experiment listed under Rattus norvegicus [6] of 44 µM. For the same compound, the Fibers/preparations in the experiment filed under Rattus norvegicus [7] stood at 12. Besides, the Latency in the experiment filed under Rattus norvegicus [8] is less than 18.3 ms. For the same compound, the Resting potential in the experiment listed under Rattus norvegicus [9] is < 65 -mV. In the experiment filed under Rattus norvegicus [10], this compound gave a No. of spikes of less than 15.6. Also, the Threshold current in the experiment filed under Rattus norvegicus [11] worked out at 67.3 nA.

With `CC[C@@H](Oc1ccc(Cl)cc1)C(=O)O`, in the experiment listed under Rattus norvegicus [1], the Fibers/preparations is reported as 13. In addition, in the experiment filed under Rattus norvegicus [2], the Latency turned out to be 5.2 ms. Besides, in the experiment listed under Rattus norvegicus [12], the Resting potential is 70 -mV. The same compound displayed a No. of spikes in the experiment listed under Rattus norvegicus [4] of 6.5. The compound also returned a Threshold current in the experiment listed under Rattus norvegicus [5] of 121 nA.

In turn, `CC(Oc1ccc(Cl)cc1)C(=O)O` (racemic) registered an IC50 in the experiment listed under Rattus norvegicus [6] of 81 µM. Further, the Fibers/preparations in the experiment listed under Rattus norvegicus [7] came out at 18. In the experiment listed under Rattus norvegicus [13], this compound registered a Latency of 24.3 ms. Besides, the Resting potential in the experiment listed under Rattus norvegicus [14] was 74 -mV. For the same compound, in the experiment listed under Rattus norvegicus [15], the No. of spikes came out at 12.5. The compound also showed a Threshold current in the experiment listed under Rattus norvegicus [11] of 79.1 nA.

As to `C[C@H](Oc1ccc(Cl)cc1)C(=O)O`, inhibition in the experiment listed under Rattus norvegicus [6] was half-maximal at 12 µM (IC50). The same compound came in with a Fibers/preparations in the experiment listed under Rattus norvegicus [16] of 15. Moreover, the Latency in the experiment listed under Rattus norvegicus [17] is given as less than 45.5 ms. Further, in the experiment filed under Rattus norvegicus [18], the Resting potential was 70 -mV. The same compound displayed a No. of spikes in the experiment filed under Rattus norvegicus [19] of less than 18. Moreover, in the experiment listed under Rattus norvegicus [20], the Threshold current was less than 65 nA.

`CC[C@H](Oc1ccc(Cl)cc1)C(=O)O` returned an IC50 in the experiment filed under Rattus norvegicus [6] of 10.3 µM. The Fibers/preparations in the experiment listed under Rattus norvegicus [21] came out at 8. In the experiment listed under Rattus norvegicus [17], this compound yielded a Latency of less than 30.2 ms. In addition, the Resting potential in the experiment listed under Rattus norvegicus [18] is 68 -mV. Besides, the No. of spikes in the experiment filed under Rattus norvegicus [22] was less than 15. The compound also had a Threshold current in the experiment listed under Rattus norvegicus [23] of 65 nA.

Turning to `CC(C)(Oc1ccc(Cl)cc1)C(=O)O` [CLOFIBRIC ACID], the IC50 in the experiment on Rattus norvegicus [24] is 205 µM.
